Results gathered from unrelated publications.
Compare with care: the assays were run in different laboratories.
Target: BDNF/NT-3 growth factors receptor (NTRK2, Homo sapiens, UniProt Q16620)

SMILES	observed	action	method	tested at	endpoint	result
CCCOc1ccc(OC)c(F)c1C(=O)c1ccc(C(=O)N[C@@H]2CNC[C@H]2NC(=O)c2ccc3[nH]ncc3c2)cc1	enzyme activity	inhibitor		10 µM	remaining activity	71%
O=C(Nc1ccc(Br)cc1)Nc1cccc(C(=O)Nc2ccc3[nH]ncc3c2)c1	enzyme activity	inhibitor	FRET	1 µM	inhibition	15.7%
Cc1c(NC(=O)c2cc(C(N)=O)nc3cc(F)ccc23)c(C(F)(F)F)nn1Cc1ccc(C(C)(C)C)cc1	cell-free assay		competition with immobilised ligand	1 µM	remaining binding	100%
O=C(Nc1cnn(-c2csc(C(=O)NC3COC3)c2)c1)Nc1c(F)cccc1Cl	enzyme activity	inhibitor		5 µM	remaining activity	91.5%
COc1cc(Cl)c(C(=O)N[C@@H](CN[C@H]2CC[C@@H](N)CC2)Cc2ccc(C#N)cc2)cc1-c1ccc(CN[C@H](C)c2ccc(C)cc2)o1	enzyme activity	inhibitor		1 µM	remaining activity	64%
O=C(Nc1ccccc1)Nc1cccc(C(=O)Nc2ccc3[nH]ncc3c2)c1	enzyme activity	inhibitor	FRET	1 µM	inhibition	12.3%
Cc1cc(-n2nc(Cc3cc(F)cc(C(F)(F)F)c3)nc2C)ccc1C(N)=O	cell-free assay		competition with immobilised ligand	1 µM	remaining binding	98%
Cc1ccc(C(=O)Nc2ccc(CN3CCN(C)CC3)c(C(F)(F)F)c2)cc1C#Cc1cnc2cccnn12	cell-free assay			23.5 nM	remaining signal	2.3%
CC(C)(O)[C@H]1CC[C@H](Nc2ccc3ncc(-c4cccc(C(F)(F)F)c4)n3n2)CC1	enzyme activity	inhibitor		1 µM	remaining activity	7.07%
O=C(Nc1cnn(-c2csc(C(=O)NC3COC3)c2)c1)Nc1ccccc1Cl	enzyme activity	inhibitor		5 µM	remaining activity	84.2%
N#CCCc1ccc2c(c1)-c1[nH]c3ccc([N+](=O)[O-])cc3c1CC(=O)N2	cell-free assay			0.5 µM	remaining signal	86.4%
CCN(CC)CCNC(=O)c1c(C)[nH]c(/C=C2\C(=O)Nc3ccc(F)cc32)c1C	cell-free assay			10 µM	inhibition	100%
O=C(Cc1ccc(C(F)(F)F)cc1)Nc1cccc(C(=O)Nc2ccc3[nH]ncc3c2)c1	enzyme activity	inhibitor	FRET	1 µM	inhibition	16.8%
CCC(=O)N[C@@H]1CC[C@H](C(=O)N(C)c2ccc(-c3nc4ccccc4o3)cc2)C1	cell-free assay		competition with immobilised ligand	1 µM	remaining binding	100%
Nc1ncnc2occ(-c3ccc(NC(=O)Nc4cc(C(F)(F)F)ccc4F)cc3)c12	cell-free assay			20 µM	remaining signal	1.4%
COc1cc2c(N3CCN(C(=O)Nc4ccc(OC(C)C)cc4)CC3)ncnc2cc1OCCCN1CCCCC1	cell-free assay			0.5 µM	remaining signal	81.7%
Cc1cnc(NC2CCOCC2)nc1-n1cnc(C(=O)NC(CN)c2cc(F)cc(Cl)c2)c1 (centres unmarked)	enzyme activity	inhibitor	radiometric	1 µM	remaining activity	110%
C[C@H](c1ccc(F)cc1)N(Cc1cccc(C(=O)O)c1)C(=O)c1cnc2ccccc2c1	cell-free assay		competition with immobilised ligand	1 µM	remaining binding	100%
O=C(Nc1cnn2ccc(N3CCC[C@@H]3c3cc(F)ccc3F)nc12)N1CC[C@H](O)C1	enzyme activity	inhibitor	FRET	1 µM	inhibition	100%
CN(c1ccnc(CNc2nc(Nc3ccc4c(c3)CC(=O)N4)ncc2C(F)(F)F)n1)S(C)(=O)=O	cell-free assay		competition with immobilised ligand	1 µM	remaining binding	21%
CC(C)(C)c1nc2c(s1)c1nc(N)ncc1c1ccc(NS(=O)(=O)c3c(F)cccc3F)c(F)c12	enzyme activity	inhibitor	radiometric	1 µM	remaining activity	65%
O=C(Nc1ccc2[nH]ncc2c1)c1cccc(NC(=S)Nc2ccc(C(F)(F)F)cc2)c1	enzyme activity	inhibitor	FRET	1 µM	inhibition	19.6%
Nc1cnc(N2CCc3cc(S(=O)(=O)Nc4c(F)cc(Cl)cc4F)cc(N4CCCC4=O)c32)nc1	cell-free assay		competition with immobilised ligand	1 µM	remaining binding	100%
O=C(Nc1ccc(C(F)(F)F)cc1)Nc1cccc(C(=O)Nc2ccc3[nH]nc(-c4ccccc4)c3c2)c1	enzyme activity	inhibitor	FRET	1 µM	inhibition	14.7%
c1ccc(N2CCN(Cc3nc4ccccc4[nH]3)CC2)nc1	cell-free assay		competition with immobilised ligand	1 µM	remaining binding	100%
O=C(Nc1cccc(C(=O)Nc2ccc3[nH]ncc3c2)c1)Nc1ccccc1C(F)(F)F	enzyme activity	inhibitor	FRET	1 µM	inhibition	25.7%
C[C@@H]1CN(c2cc(-c3n[nH]c4ccc(OC5(C)CC5)cc34)ncn2)C[C@H](C)O1	cell-free assay		competition with immobilised ligand	0.1 µM	remaining binding	67%
Oc1cccc(-c2nc(N3CCOCC3)c3oc4ncccc4c3n2)c1	cell-free assay			0.5 µM	remaining signal	90.2%
O=C(Nc1cccc(C(=O)Nc2ccc3[nH]ncc3c2)c1)Nc1cccc(C(F)(F)F)c1	enzyme activity	inhibitor	FRET	1 µM	inhibition	24.5%
